Type: in vivo, Sprague-Dawley rats
Conditions: for T max / half-life: Normal rats, oral Gandi capsule 80 mg kg^-1, plasma, n = 6, mean ± SD; for concentration at 2 h / half-life: male, Sprague-Dawley, rat, plasma, po; for concentration at 2 h: 80 mg kg^-1 Gandi capsule; for half-life: 80 mg/kg, T 1/2 z
How it was run: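 Diabetes was induced by a single ip STZ dose of 45 mg kg−1 in citrate buffer (0.1 mol L−1, pH 4.5), with blood glucose >16.7 mmol L−1 after 1 week; rats were dosed on day 10. Rats were fasted 12 h, then given capsule contents in 0.3% CMC-Na orally; n = 6/group. Plasma was sampled 0–48 h, precipitated with IS in methanol and analysed by positive-ion LC-MS/MS; results are mean ± SD, compared by t-test.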

SMILES	T max [h]	concentration at 2 h [ng/mL]	half-life [h]	Time after oral administration in which the compound can be detected in plasma (oral Gandi capsule, rat plasma, quick elimination phase) [h]
COC(=O)C1=CO[C@@H](O[C@@H]2O[C@H](CO)[C@@H](O)[C@H](O)[C@H]2O)[C@@H]2[C@@H](C)[C@@H](O)C[C@H]12 [Loganin, loganin]	1.25 ± 0.35	42.6	0.46 ± 0.38	≤ 2.5
COc1c(O)cc(O)c2c(=O)cc(-c3ccccc3)oc12 [Wogonin, wogonin]	–	54.9	1.52 ± 0.25	–
O=C(O)[C@H]1O[C@@H](Oc2cc3oc(-c4ccccc4)cc(=O)c3c(O)c2O)[C@H](O)[C@@H](O)[C@@H]1O [Baicalin, baicalin]	1.50 ± 1.40	723	9.45 ± 2.87	–

From paper PMC9078286 (RSC Advances, 2018)
